TAAR1 agonist: human TAAR1 agonists, primary screen, Fluo-8 calcium fluorescence, CHO RD-HGA16 cells | activation, % at 3 µM | vehicle wells 0%, saturating PEA agonist 100% | Trace amine-associated receptor 1 (Homo sapiens), Q96RJ0 | hit rate 0.99% among 360,000;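 active means activation above the mean activation of all test compounds in the run plus 3 SD, cut at about 38% in these data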
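Test system: RD-HGA16 (CHO) cells co-expressing Gα16 and hTAAR1; dosing: one-point dosing at 3 µM (nominal); timing: 17-24 h seeding, 75 min 37 °C dye, 30 min RT; signal: kinetic Fluo-8 calcium fluorescence; read-out basis: % activation relative to PEA EC100 response; controls: DMSO and PEA EC100; replicates: n 1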
HTR2A ag: mouse Htr2a agonists via beta-arrestin recruitment, primary screen, cell-based, luminescence. 5-hydroxytryptamine receptor 2A (Mus musculus), P35363. CHO-K1 mHTR2A beta-arrestin complementation; percent of 30 µM serotonin response. activation, % at 7.6 µM. hit rate 0.66% among 360,000;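 active means activation above a run cutoff, the mean activation of all tested compounds plus 3 SD, cut at about 14% in these data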;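 further: 0% = plate median of compound wells and 100% = 30 µM serotonin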
TAAR1 antag: human TAAR1 antagonists, primary screen, Fluo-8 calcium fluorescence, CHO RD-HGA16 cells. Trace amine-associated receptor 1 (Homo sapiens), Q96RJ0. antagonist. inhibition, % at 3 µM. hit rate 1.5% among 360,000;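 active means inhibition above a per-plate cutoff, the mean inhibition of test compounds on that plate plus 3 SD, cut at about 49% in these data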;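 further: 0% = DMSO plus EC80 beta-PEA response and 100% = DMSO alone without agonist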
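Test system: hTAAR1-expressing CHO RD-HGA16 cells, Gα16-coupled; Probe or stimulus: EC80 β-phenethylamine stimulus; Compound dosing: single nominal final test compound concentration of 3 µM; Timing: 140 s kinetic read after compound, 140 s after agonist; Signal: Fluo-8 calcium-sensitive fluorescence; Measure: % inhibition of agonist calcium response; Controls: DMSO and EC80 PEA controls.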
MC4R ag barr: MC4R agonists recruiting beta-arrestin, primary screen, cell-based, luminescence, agonist arm of biased-ligand search; activation, % at 8.9 µM; AID 540308, 2011; hit rate 0.98% among 360,000; U2OS MC4R beta-arrestin complementation; percent of melanotan II response, DMSO zero;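 active means activation above a per-plate cutoff, the mean activation of sample wells on that plate plus 3 SD, cut at about 8% in these data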
MC4R antagonist: MC4R antagonists of cAMP signaling, primary screen, cell-based, TR-FRET, antagonist arm of biased-ligand search; Melanocortin receptor 4 (Homo sapiens), P32245; MC4R-expressing cells, MTII-stimulated cAMP, LANCE TR-FRET; inhibition, % at 6.5 µM; hit rate 0.48% among 360,000; AID 540295, 2011;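 active means inhibition above its plate's cutoff, the mean of tested wells on that plate plus 3 SD, cut at about 29% in these data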;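 further: 0% = Melanotan II alone and 100% = Melanotan II plus saturating MCL0020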
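Assay system: human MC4R-expressing U2OS cells; reagent: Melanotan II stimulation of cells; dosing: 6.5 µM single dose; timing: compound 30 min, challenge 1 h, detection 1 h; signal: TR-FRET cAMP assay; replicates: one well per compound, no replicates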
Beta2AR agonist: beta2AR agonists driving receptor internalization, primary screen, cell-based, FAP fluorogen, flow cytometry; response, % (test concentration not listed); Am2.2-beta2AR cells; hit rate 0.43% among 340,000; Beta-2 adrenergic receptor (Homo sapiens), P07550;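 active means response above a set limit, near 3 SD of response in nonfluorescent compounds, cut at about 42% in these data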
Target sequence (P07550 whole entry, looked up): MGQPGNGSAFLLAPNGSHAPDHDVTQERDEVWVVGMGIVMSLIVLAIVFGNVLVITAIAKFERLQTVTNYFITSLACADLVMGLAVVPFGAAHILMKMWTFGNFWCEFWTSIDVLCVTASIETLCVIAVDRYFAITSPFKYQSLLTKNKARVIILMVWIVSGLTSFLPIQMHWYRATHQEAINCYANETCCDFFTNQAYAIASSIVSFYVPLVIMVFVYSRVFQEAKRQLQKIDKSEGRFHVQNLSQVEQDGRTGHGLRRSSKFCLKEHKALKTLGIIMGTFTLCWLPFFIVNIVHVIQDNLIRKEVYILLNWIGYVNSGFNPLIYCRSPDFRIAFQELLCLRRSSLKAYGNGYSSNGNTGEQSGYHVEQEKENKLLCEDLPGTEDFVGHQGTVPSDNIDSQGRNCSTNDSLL
MOR ag counter: OPRM1 agonists via beta-arrestin recruitment, confirmation, counter-screen for mouse HTR2A agonist project, cell-based, luminescence, single concentration | shares compounds with HTR2A ag | U2OS OPRM1 beta-arrestin PathHunter; DMSO 0%, DAMGO 9.3 µM 100% | activation, % at 9.3 µM | hit rate 5.3% among 2,300 | AID 624380, 2012;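 active means mean activation above the mean of DMSO-only wells plus 3 SD, cut at about 0.5% in these data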
HTR2A ag conf: mouse HTR2A agonists, beta-arrestin recruitment, confirmation, cell-based, luminescence, CHO-K1 PathHunter, triplicate. activation, % at 7.6 µM. hit rate 19% among 2,300. DMSO 0%, 30 µM serotonin 100%. shares compounds with HTR2A ag. AID 624381, 2012;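 active means mean activation across triplicates above the hit threshold derived in the original primary screen, cut at about 15% in these data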
The depositor's hits bear a star; x = no result given. In the library only some 4.3% were active in any assay of this set; here they are far more common.

SMILES | TAAR1 agonist | HTR2A ag | TAAR1 antag | MC4R ag barr | MC4R antagonist | Beta2AR agonist | MOR ag counter | HTR2A ag conf
CC(C)NC(=O)N(C)C[C@H]1Oc2cc(C#Cc3ccc(F)cc3)ccc2S(=O)(=O)N([C@H](C)CO)C[C@H]1C | 8 | 41* | -4 | 0 | 12 | x | -1 | 24*
COc1ccc(-c2csc(-n3ncc(-c4ccccn4)c3N)n2)cc1 | 0 | 6 | -22 | 0 | 9 | 3 | x | x
COc1ccc(CCNC(=O)CS(=O)(=O)Cc2nc(-c3ccccc3Cl)oc2C)cc1OC | 1 | 0 | 0 | 1 | 5 | -2 | x | x
CC(/C=N/n1c(-c2ccncc2)n[nH]c1=S)=C\c1ccco1 | 9 | 20* | -3 | -2 | 5 | 0 | -1 | -3
COc1cccc(/C=N/NC(=O)c2cc3c(OC)c(OC)ccc3[nH]2)c1OC | 21 | -3 | 43 | -3 | -15 | 14 | x | x
COc1ccc(S(=O)(=O)N2CCCCC2)cc1NC(=O)c1ccc(OC)c(OC)c1 | 0 | 15* | -13 | -3 | 3 | 1 | -1 | -4
O=C1[C@H](Oc2ccccc2)[C@@H](c2ccccc2)N1c1ccncc1 | 3 | 18* | -1 | 0 | 3 | 6 | 0 | -8
CCS(=O)(=O)N1CCC(C(=O)NCCCN2CCN(c3ccccc3F)CC2)CC1 | 0 | 16* | -11 | -1 | 11 | 14 | -1 | 54*
N#CCC(=O)Nc1ccc(C(=O)OCC(=O)c2ccc3c(c2)NC(=O)CO3)cc1 | 9 | 25* | -27 | -2 | 1 | -2 | -1 | -4
CCOc1ccccc1NC(=O)c1cccc(NC2=NC3CS(=O)(=O)CC3S2)c1 (configuration not stated) | 4 | 15* | -36 | -1 | 10 | -2 | -1 | -3
CC(C)(CNCc1ccccc1)NS(=O)(=O)c1ccccc1 | 11 | -6 | 2 | -5 | 5 | -4 | x | x
N#Cc1sc2nc3c(c(-c4ccco4)c2c1N)CCCC3 | 10 | 19* | 13 | -1 | 4 | 6 | 0 | 2
COCCNC(=O)C1(C)CCCN(Cc2csc(-c3ccc(Cl)cc3)n2)C1 (configuration not stated) | x | -1 | x | -2 | -5 | x | x | x
COc1cc(NC(=O)c2cc(OC)c(OC)c(OC)c2)c2ncccc2c1 | 1 | 4 | 23 | 3 | 5 | 4 | x | x
CC1CCCN(c2cccc3c2S(=O)(=O)N(Cc2cccc(F)c2)[C@@H](C)[C@H](c2ccccc2)O3)C1 (some centres not stated) | 7 | x | -26 | x | x | x | x | x
CC(/C=N/n1c(-c2ccccc2)n[nH]c1=S)=C\c1ccco1 | 3 | 22* | -4 | 2 | -6 | 2 | -1 | -1
CCOc1ccc(OCC(=O)NCc2n[nH]c(=O)c3ccccc23)cc1 | 0 | 16* | -7 | 1 | 3 | 4 | -1 | -1
Cc1csc(=O)n1CC(=O)OCC(=O)NNC(=O)c1ccccc1 | 1 | -3 | -17 | -1 | 3 | 2 | x | x
CC1(C(=O)NS(=O)(=O)C2CC2)CCCN(C(=O)c2cccnc2Oc2ccccc2)C1 (configuration not stated) | 1 | 6 | 11 | -1 | 2 | x | x | x
CCCCC(=O)N1C(C)CCC1C (configuration not stated) | 3 | 4 | -28 | 1 | 12 | x | x | x
COc1ccc(-c2c(-c3cc(OC)cc(OC)c3)n(C)c3ccc(-c4ccc5[nH]ccc5c4)cc23)cc1 | 9 | 22* | -10 | 1 | 0 | -6 | -1 | -3
CCCCCOC(=O)C1=C(C)Nc2nnnn2C1c1ccccc1Cl (configuration not stated) | 5 | 19* | 7 | 7 | 0 | -2 | 0.5* | 2
C(=N\Nc1nc(N2CCCC2)nc(N2CCCC2)n1)/c1cccnc1 | 2 | 15* | -8 | -3 | 3 | -9 | 0 | -1
CCOC(=O)CN1C(=O)N[C@@H](c2cccc(C(F)(F)F)c2)[C@H](C(C)=O)[C@H]1C | 11 | 18* | -5 | -2 | 2 | -4 | -1 | -4
CCc1cc[n+](C(C(=S)Nc2cccc(C)c2)=C([O-])c2ccc(C)c([N+](=O)[O-])c2)cc1 | 2 | 15* | -15 | 2 | 2 | 4 | -1 | -4
SMILES | TAAR1 agonist | HTR2A ag | TAAR1 antag | MC4R ag barr | MC4R antagonist | Beta2AR agonist | MOR ag counter | HTR2A ag conf
CCOc1cc(CNCCCN2CCOCC2)cc(Br)c1OCc1ccccc1Cl | 23 | -5 | -9 | 1 | 4 | 30 | x | x
CN(C)S(=O)(=O)c1cccc(NC(=O)c2cccc(S(=O)(=O)N3CCCCC3)c2)c1 | 3 | -1 | 22 | -2 | 13 | 2 | x | x
Cc1ccc(NC(=O)c2nc[nH]c2C(=O)NCCCCCCNC(=O)c2[nH]cnc2C(=O)Nc2ccc(C)cc2)cc1 | 3 | 0 | -7 | -1 | 3 | -4 | x | x
COc1ccc2cc(/C=N/NC(=O)CN(c3ccccc3C)S(=O)(=O)c3ccccc3)c(Cl)nc2c1 | 0 | 16* | 4 | -2 | 11 | 7 | -1 | -4
CC12CCC(C(=O)N(CCCCN3CCN(c4ccccn4)CC3)C1=O)C2(C)C (configuration not stated) | 3 | 28* | -12 | -1 | 3 | -7 | -1 | 90*
Clc1ccc(CN2CCN(c3ncccn3)CC2)c(Cl)c1 | 4 | 16* | -8 | 5 | 13 | 0 | 0 | 103*
CC(C)C[C@H]1CN=C(Nc2ccccc2)N1CC1CCCC1 | 7 | -4 | -8 | -2 | 6 | -7 | x | x
CC(C)(C)S(=O)N1C[C@@H]2CC(=O)C(c3ccccc3)=C2[C@H]1CCO (some centres not stated) | 3 | x | -20 | x | x | x | x | x
CCCCOc1ccc(C(=O)NCC(=O)NC2CCC(C)CC2)cc1 (configuration not stated) | 0 | 18* | -3 | 2 | 5 | 0 | 0 | 0
C=CCO[C@H]1CN(C(=O)OC)[C@@H]2C[C@H]1Oc1ccccc12 | 2 | x | -4 | x | x | x | x | x
CNC(=O)C(=O)NCC(c1cccs1)S(=O)(=O)c1ccc(C)cc1 (configuration not stated) | 4 | -6 | -42 | 0 | 26 | -1 | x | x
